# A selection: hits, their analogues and other compounds. The true share with any hit is near 9.8%.
# PMI act hi M6P = human PMI activators, high substrate, primary screen, biochemical, fluorescence intensity, near-saturating mannose 6-phosphate | coupled PMI enzyme assay, resazurin fluorescence, 20 min; hits give high values; 1 = untreated enzyme, 0 = substrate-free blank | AID 1216, 2008 | actives 0.34% (n = 190,000) | activation factor at 20 µM;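 active = activation factor of 2 or more at 20 µM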
# Target sequence (P34949 whole entry, looked up): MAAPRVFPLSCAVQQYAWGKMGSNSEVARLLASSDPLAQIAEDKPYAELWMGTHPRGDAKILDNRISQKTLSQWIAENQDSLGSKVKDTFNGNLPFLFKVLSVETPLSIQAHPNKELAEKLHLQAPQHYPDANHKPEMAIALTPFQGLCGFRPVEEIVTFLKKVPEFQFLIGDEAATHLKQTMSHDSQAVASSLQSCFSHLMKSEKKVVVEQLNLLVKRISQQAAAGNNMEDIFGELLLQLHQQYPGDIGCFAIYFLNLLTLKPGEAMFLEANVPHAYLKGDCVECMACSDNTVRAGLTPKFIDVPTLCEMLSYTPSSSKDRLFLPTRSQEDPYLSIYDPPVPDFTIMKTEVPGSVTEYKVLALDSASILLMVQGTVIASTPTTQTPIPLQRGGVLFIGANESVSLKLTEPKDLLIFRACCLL
#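 Test system: human phosphomannose isomerase with PGI, G6PDH, diaphorase coupling enzymes; amount: 15 ng/mL PMI; incubation: enzyme reaction with compound 20 min at room temperature; technique: resorufin fluorescence (Ex 544/Em 590 nm) from resazurin via diaphorase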
# Calpain2 inh = inhibitors of pig calpain II, primary screen, biochemical, fluorogenic peptide substrate, 1536-well; purified calpain II, 30 min; AID 1236, 2008; actives 0.37% (n = 220,000); inhibition, % at 16 µM;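 active = inhibition above about 50%, limit read from the data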
# PMI activator = activators of human PMI, primary screen, biochemical, fluorescence intensity, near-Km mannose 6-phosphate; Mannose-6-phosphate isomerase (Homo sapiens), P34949; purified human PMI, coupled resazurin fluorescence, 20 min; hits give high values; 1 = vehicle control, 0 substrate-free wells; activation factor at 20 µM; actives 0.005% (n = 190,000);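 active = activation factor of 2 or more at 20 µM, relative to plate controls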
# WT yeast gro inh = growth inhibition of WT strain, primary screen, mitochondrial fusion inhibitor project, WT and mutant strains, chemical genetic; mitochondrial fusion phenotypic screen; AID 1362, 2008; inhibition, % at 10 µM; actives 2.1% (n = 190,000); in the data active = inhibition above about 58%; tested in S. cerevisiae
# Rad51 HR inh = human RAD51 strand exchange inhibitors, primary screen, biochemical, fluorescence | actives 0.085% (n = 200,000) | inhibition, % at 10 µM | hRad51 DNA strand exchange, fluorescence dequenching;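 active = inhibition above 40% at the single screening dose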;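 note: 0% = DMSO control wells and 100% = blanks with heterologous ssDNA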
#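 Read-out basis: percent inhibition relative to plate controls and blanks / Assay system: human Rad51 nucleoprotein filaments preassembled on unlabelled ssDNA / Timing: filaments 15 min 37 °C, then compound 30 min / Control set: per-plate controls and blanks / Technique: fluorescence dequenching at 485/520 nm / Compound: 10 µM final, single point / Also added: Fluorescein- and BHQ1-tagged 47-mer duplex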
# L major viab = Leishmania major promastigote growth inhibition, primary screen | Leishmania major promastigotes, resazurin fluorescence viability | inhibition, % at 10 µM | actives 9% (n = 200,000) | AID 1063, 2008; in the data active = inhibition above about 50%;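 note: promastigotes grown with compound for 44 hours at 28 °C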
# Lmaj promast 1uM = Leishmania major promastigote growth inhibition, confirmation, 1 µM repeat of primary hits; shares compounds with L major viab; L. major promastigote growth, resazurin fluorescence, 48 h; inhibition, % at 1 µM; actives 13% (n = 1,100); AID 1258, 2008;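 active = inhibition above about 50% in both repeat tests, limit read from the data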
# An asterisk follows results filed as active; i = inactive; . = no result shown.
SMILES,PMI act hi M6P,Calpain2 inh,PMI activator,WT yeast gro inh,Rad51 HR inh,L major viab,Lmaj promast 1uM
CC(C)(C)c1ccc(C(=O)NCCCN2CCN(CCCNC(=O)c3ccc(C(C)(C)C)cc3)CC2)cc1,1,-62,1,25,3,100*,-8
CCOC(=O)c1oc2ccc(CNC(C)(C)C)c(Cl)c2c1C,1.1,-7,1,14,-3,99*,8
CN(N)C(=S)Nc1ccc(Cl)cc1,1.1,8,1,-2,1,22,.
COc1cccc2c(=O)c(C/C=C(/C)Cl)c(C)[nH]c12,1,-55,1,19,-8,100*,99*
COc1cc(/C=C/C(=O)OCC(=O)NCc2cccs2)ccc1OCC#N,1.1,-41,0.9,-3,.,-3,.
Cc1cccc(C)c1-n1nnnc1S(=O)(=O)Cc1ccccc1Cl,1,33,0.9,26,-29,77*,-20
CC(C)(C)OC(=O)NCCc1nnc(SCc2ccc(Cl)cc2Cl)o1,0.9,2,0.8,0,-3,1,.
Cc1ccc(C)c(S(=O)(=O)NCCOC(=O)Nc2sc(=S)n(C)c2C)c1,1,16,1,24,1,88*,-13
O=[N+]([O-])c1cc(S(=O)(=O)Nc2ccccc2)ccc1-n1nnc2ccccc21,0.8,14,0.8,-15,1,66*,-13
COc1ccc(CCN(CC(=O)NC(C)(C)C)C(=O)Cn2nnc(-c3ccc(C)o3)n2)cc1OC,1.1,-10,1.1,0,10,-9,.
CNCCCN1c2ccccc2CCc2ccccc21,1.1,17,1.2,-1,14,82*,-1
COC(=O)c1n[nH]n(-c2cc(Cl)cc(Cl)c2)c1=O,.,8,.,.,-15,.,.
CCOC(=O)N1CCC(NS(=O)(=O)c2cc3c(cc2Cl)NC(=O)CO3)CC1,1,-7,1,7,5,55*,-8
COc1cc(/C=C/c2nnc3c4ccccc4ncn23)cc(OC)c1OC,0.8,-205,0.8,23,-3,5,.
CCN1C(=O)N(c2cccc3ccccc23)C(C)=CC1(C)C,1,-3,1,-21,-4,51*,6
Cc1cc(C)n(CCc2nc(-c3cc4ccccc4o3)cs2)n1,0.9,-39,0.9,.,.,100*,-2
N#Cc1cccc(NC(=O)COC(=O)CCc2nc3ccccc3c(=O)[nH]2)c1,1,-19,1,12,4,-4,.
CNc1nc(-c2ccccc2)cc(C)c1S(C)(=O)=O,0.4,i,1,3,-23,-2,.
O=C(CN1CCN(C/C=C/c2ccccc2)CC1)NC(=O)NC1CCCCC1,1,-1,1,-26,-6,38,.
COC(=O)[C@@H]1CC[C@H](C)[C@@H](c2ccc(C)cc2)N1C(=O)c1ccc(/C=N/O[C@@H](C)CN2CCCCc3nc(C)c(C)cc32)cc1,1,-52,1,75*,.,100*,-8
Cc1c(O)ccc(/C(Cc2ccc3ccccc3n2)=N\O)c1O,1,-6,1,-9,1,59*,-10
CC1Cc2ccccc2N1C(=O)CSc1nnc(Cc2ccccc2)n1CCc1ccccc1 (stereo not drawn),1,18,0.9,-16,.,51*,4
C(=C\c1nnc2c3ccccc3ncn12)/c1ccccc1,1,-40,1,10,4,55*,-23
Cc1ccc(-c2ccc(/C=N/NC(N)=S)o2)cc1,.,-18,.,.,-1,.,.
Cc1ccc(N2C(=O)c3cccc4cccc(c34)C2=O)cc1,1,-22,1,0,-1,-7,.
SMILES,PMI act hi M6P,Calpain2 inh,PMI activator,WT yeast gro inh,Rad51 HR inh,L major viab,Lmaj promast 1uM
Cc1cc(=O)oc2cc(OCC(=O)OCC(=O)NC3CC3)ccc12,1,-93,1,14,0,1,.
CC1(C)CC(=O)c2cc(C(=O)NNc3ccccc3)c(=O)n(-c3ccccc3)c2C1,1.2,-14,1.2,6,11,52*,11
Cc1noc(C)c1CCC(=O)N1CCCC(CCC(=O)NCc2ccc(F)c(F)c2)C1 (stereo not drawn),0.8,-18,0.9,-2,5,-2,.
Cc1nc2ccccn2c1C(=O)NC1CCCc2ccccc21 (stereo not drawn),0.9,-23,0.9,11,-3,-2,.
Oc1ccccc1-c1nc(/C=C/c2ccccc2)nn1-c1ccccc1,1.1,2,1.1,64*,-8,98*,6
O=C(/C=C/c1ccc(F)cc1)NC(Cc1c[nH]c2ccccc12)C(=O)O (stereo not drawn),0.9,0,1,6,.,-3,.
COc1ccc(CN(C(=O)c2cnccn2)C(C(=O)Nc2ccc(F)cc2)c2ccccc2)cc1 (stereo not drawn),1,-12,1,-6,-4,62*,-1
OC(CC1CC12c1ccccc1-c1ncccc12)(c1ccccc1)c1ccccc1 (stereo not drawn),0.9,-65,0.9,74*,7,69*,9
CC(=O)C1=NN(c2ccccc2)C(c2cccs2)N1c1ccc(N(C)C)cc1 (stereo not drawn),1,23,0.9,.,-9,96*,-8
CCCCCOc1ccc(Br)cc1/C(C)=N/NC1=NCCN1,1,-36,1.1,70,.,100*,35
O=C(COC(=O)c1ccc[nH]c1=O)c1ccc(Cl)s1,0.9,12,0.9,1,0,-7,.
O=C1CC(c2cccc(Cl)c2)CC(O)=C1C=NC1CCCC1 (stereo not drawn),1,17,0.9,5,-24,-11,.
COc1ccc(Cl)cc1NC(=S)NNC(=O)C1(C)CC1(Cl)Cl (stereo not drawn),1,15,1,6,-19,-8,.
C/C(=N/NC(=O)C(C)n1nc(C)c([N+](=O)[O-])c1C)c1ccc(OCC(N)=O)cc1 (stereo not drawn),.,-19,.,.,17,.,.
CCOC(=O)CNC(=O)c1cccnc1Oc1ccc(Cl)cc1,.,1,.,.,5,.,.
CCN(C(=O)c1ccc(C(C)(C)C)cc1)c1nnc(Cn2nnc3ccccc32)s1,0.8,24,0.8,46,7,54*,36
CCCC(=O)c1cc2c(cc1NC(=O)c1ccccc1F)OCCO2,1.1,-17,1.1,-6,.,-3,.
CC1=NN(c2ccc(C)cc2)C(=O)/C1=C\c1ccc(Br)s1,0.7,-12,0.9,3,2,99*,20
CC1Cc2ccccc2N1C(=S)Nc1ccc(S(N)(=O)=O)cc1 (stereo not drawn),1,4,1,-13,13,80*,-22
CCN1C=C(Cc2ccc(OC)cc2)C2=C(C1)C(c1ccc(OC)cc1)C(C#N)=C(N)O2 (stereo not drawn),0.7,-138,1,-4,.,100*,-3

# High-throughput results (PubChem BioAssay)
